Data: ChEMBL document CHEMBL3739314, “Discovery of Nanomolar Dengue and West Nile Virus Protease Inhibitors Containing a 4-Benzyloxyphenylglycine Residue” (J Med Chem, 2015)

Columns and labels:
[1] = Inhibition of Dengue virus serotype-2 NS2B-NS3 protease using 2-Abz-Nle-Lys-Arg-Arg-Ser-(3-NO2)-Tyr-NH2 as substrate preincubated with protein for 15 mins followed by substrate addition measured for 15 mins by FRET assay; parameters: species or system dengue virus type 2
In short: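 DENV-2 NS2B-NS3 linked construct at 30 nM (15 nM in some cases), same pH 9 Tris buffer, 15 min preincubation and FRET read-out. Eight inhibitor concentrations spanned 0–1, 0–2, 0–6 or 0–50 μM, with substrate at 50 μM. IC50 was fitted from triplicates.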

[2] = target: Prothrombin (Homo sapiens) (UniProt P00734); assay: Inhibition of thrombin (unknown origin) using Boc-Val-Pro-Arg-AMC as substrate at 25 uM preincubated with protein for 15 mins followed by substrate addition measured for 10 mins by continuous fluorimetric assay relative to control
[3] = Inhibition of West Nile virus NS2B-NS3 protease using 2-Abz-Gly-Leu-Lys-Arg-Gly-Gly-[…]-Tyr-NH2 as substrate preincubated with protein for 15 mins followed by substrate addition measured for 15 mins by FRET assay
In short: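 WNV NS2B-NS3 linked construct at 75 nM (40 nM in one case) in pH 9 Tris buffer, preincubated 15 min with eight inhibitor concentrations (ranges 0–1 up to 0–50 μM). Substrate was 50 μM, with FRET readout over 15 min. IC50 was fitted from triplicates.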

West Nile virus = assay: Inhibition of West Nile virus NS2B-NS3 protease using 2-Abz-Gly-Leu-Lys-Arg-Gly-Gly-[…]-Tyr-NH2 as substrate at 50 uM preincubated with protein for 15 mins followed by substrate addition measured for 15 mins by FRET assay
In short: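 Linked WNV NS2B-NS3 protease (150 nM) was preincubated 15 min with inhibitor (50 μM final) in 50 mM Tris-HCl pH 9, 10% ethylene glycol, 0.0016% Brij 58. […] Percent inhibition was taken from the slope relative to the no-inhibitor control, in triplicate.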

Row | Structure (SMILES) | IC50 [1] [nM] | inhibition [2] [%] | IC50 [3] [nM] | inhibition (West Nile virus) [%]
1 | N=C(N)NCCC[C@H](NC(=O)c1ccccc1)C(=O)N[C@@H](CCCCN)C(=O)N[C@@H](C(N)=O)c1ccc(OCc2ccc(Cl)c(Cl)c2)cc1 | 177 | < 30 | 615 | 97.8
2 | N=C(N)NCCC[C@H](NC(=O)c1ccccc1)C(=O)N[C@@H](CCCCN)C(=O)N[C@@H](C(N)=O)c1ccc(OCc2cccc(Cl)c2)cc1 | 186 | < 30 | 321 | 102
3 | N=C(N)NCCC[C@H](NC(=O)c1ccsc1)C(=O)N[C@@H](CCCCN)C(=O)N[C@@H](C(N)=O)c1ccc(OCc2ccccc2)cc1 | 179 | < 30 | 490 | 98.2
4 | N=C(N)NCCC[C@H](NC(=O)c1cncs1)C(=O)N[C@@H](CCCCN)C(=O)N[C@@H](C(N)=O)c1ccc(OCc2ccccc2)cc1 | 304 | < 30 | – | 97.4
5 | N#Cc1ccc(COc2ccc([C@@H](NC(=O)[C@H](CCCCN)NC(=O)[C@H](CCCNC(=N)N)NC(=O)c3ccccc3)C(N)=O)cc2)cc1 | 399 | < 30 | 213 | 99.9
6 | N=C(N)NCCC[C@H](NC(=O)c1ccc(F)cc1)C(=O)N[C@@H](CCCCN)C(=O)N[C@@H](C(N)=O)c1ccc(OCc2ccccc2)cc1 | 639 | < 30 | – | 92.9
7 | N=C(N)NCCC[C@H](NC(=O)c1ccc(Cl)s1)C(=O)N[C@@H](CCCCN)C(=O)N[C@@H](C(N)=O)c1ccc(OCc2ccccc2)cc1 | 177 | < 30 | 457 | 98.4
8 | N=C(N)NCCC[C@H](NC(=O)c1ccccc1C(F)(F)F)C(=O)N[C@@H](CCCCN)C(=O)N[C@@H](C(N)=O)c1ccc(OCc2ccccc2)cc1 | 301 | < 30 | 434 | 98.7
9 | N=C(N)NCCC[C@H](NC(=O)c1ccccc1)C(=O)N[C@@H](CCCCN)C(=O)N[C@@H](C(N)=O)c1ccc(OCc2ccccc2C(F)(F)F)cc1 | 181 | < 30 | – | 97
10 | N=C(N)NCCC[C@H](NC(=O)c1sccc1-n1cccc1)C(=O)N[C@@H](CCCCN)C(=O)N[C@@H](C(N)=O)c1ccc(OCc2ccccc2)cc1 | 322 | < 30 | – | 94.3
11 | CC(=O)c1ccc(C(=O)N[C@@H](CCCNC(=N)N)C(=O)N[C@@H](CCCCN)C(=O)N[C@@H](C(N)=O)c2ccc(OCc3ccccc3)cc2)cc1 | 1040 | < 30 | – | 84.6
12 | N=C(N)NCCC[C@H](NC(=O)c1ccccc1)C(=O)N[C@@H](CCCCN)C(=O)N[C@@H](C(N)=O)c1ccc(OCc2ccc(Br)cc2)cc1 | 236 | < 30 | 308 | 99.2
13 | N=C(N)NCCC[C@H](NC(=O)c1ccccc1)C(=O)N[C@@H](CCCCN)C(=O)N[C@@H](C(N)=O)c1ccc(OCc2ccc3ccccc3c2)cc1 | 192 | < 30 | – | 92.6
14 | N=C(N)NCCC[C@H](NC(=O)C1CCCC1)C(=O)N[C@@H](CCCCN)C(=O)N[C@@H](C(N)=O)c1ccc(OCc2ccccc2)cc1 | 701 | < 30 | – | 96.3
15 | N=C(N)NCCC[C@H](NC(=O)c1cc2ccsc2s1)C(=O)N[C@@H](CCCCN)C(=O)N[C@@H](C(N)=O)c1ccc(OCc2ccccc2)cc1 | 505 | < 30 | – | 96.6
16 | N=C(N)NCCC[C@H](NC(=O)C1CCC1)C(=O)N[C@@H](CCCCN)C(=O)N[C@@H](C(N)=O)c1ccc(OCc2ccccc2)cc1 | 631 | < 30 | 434 | 98
17 | N=C(N)NCCC[C@H](NC(=O)c1cscn1)C(=O)N[C@@H](CCCCN)C(=O)N[C@@H](C(N)=O)c1ccc(OCc2ccccc2)cc1 | 173 | < 30 | 348 | 100
18 | N=C(N)NCCC[C@H](NC(=O)c1ccccc1)C(=O)N[C@@H](CCCCN)C(=O)N[C@@H](C(N)=O)c1ccc(OCc2c(Cl)cccc2Cl)cc1 | 151 | < 30 | 493 | 101
19 | N=C(N)NCCC[C@H](NC(=O)c1sccc1Cl)C(=O)N[C@@H](CCCCN)C(=O)N[C@@H](C(N)=O)c1ccc(OCc2ccccc2)cc1 | 194 | < 30 | – | 95.2
20 | N=C(N)NCCC[C@H](NC(=O)/C=C/c1ccc(Cl)cc1)C(=O)N[C@@H](CCCCN)C(=O)N[C@@H](C(N)=O)c1ccc(OCc2ccccc2)cc1 | 721 | < 30 | 368 | 99.4

Row | Structure (SMILES) | IC50 [1] [nM] | inhibition [2] [%] | IC50 [3] [nM] | inhibition (West Nile virus) [%]
21 | N=C(N)NCCC[C@H](NC(=O)c1ccccc1)C(=O)N[C@@H](CCCCN)C(=O)N[C@@H](C(N)=O)c1ccc(OCc2ccc(OC(F)(F)F)cc2)cc1 | 182 | < 30 | – | 97.1
22 | N=C(N)NCCC[C@H](NC(=O)c1ccccc1F)C(=O)N[C@@H](CCCCN)C(=O)N[C@@H](C(N)=O)c1ccc(OCc2ccccc2)cc1 | 340 | < 30 | 1290 | 100
23 | CC(C)(C)c1ccc(COc2ccc([C@@H](NC(=O)[C@H](CCCCN)NC(=O)[C@H](CCCNC(=N)N)NC(=O)c3ccccc3)C(N)=O)cc2)cc1 | 173 | < 30 | – | 85.6
24 | Cc1cccc(COc2ccc([C@@H](NC(=O)[C@H](CCCCN)NC(=O)[C@H](CCCNC(=N)N)NC(=O)c3ccccc3)C(N)=O)cc2)c1 | 309 | < 30 | – | 85.2
25 | N=C(N)NCCC[C@H](NC(=O)c1cccnc1)C(=O)N[C@@H](CCCCN)C(=O)N[C@@H](C(N)=O)c1ccc(OCc2ccccc2)cc1 | 262 | < 30 | – | 96.4
26 | N=C(N)NCCC[C@H](NC(=O)c1ccccc1)C(=O)N[C@@H](CCCCN)C(=O)N[C@@H](C(N)=O)c1ccc(OCc2ccc(F)cc2)cc1 | 196 | < 30 | 349 | 100
27 | COc1cccc(COc2ccc([C@@H](NC(=O)[C@H](CCCCN)NC(=O)[C@H](CCCNC(=N)N)NC(=O)c3ccccc3)C(N)=O)cc2)c1 | 147 | < 30 | 804 | 99
28 | N=C(N)NCCC[C@H](NC(=O)c1nccs1)C(=O)N[C@@H](CCCCN)C(=O)N[C@@H](C(N)=O)c1ccc(OCc2ccccc2)cc1 | 99 | < 30 | 158 | 98.8
29 | N=C(N)NCCC[C@H](NC(=O)c1ccccc1)C(=O)N[C@@H](CCCCN)C(=O)N[C@@H](C(N)=O)c1ccc(OCc2ccccc2Cl)cc1 | 321 | < 30 | 406 | 98.1
30 | N=C(N)NCCC[C@H](NC(=O)c1ccc(C=O)cc1)C(=O)N[C@@H](CCCCN)C(=O)N[C@@H](C(N)=O)c1ccc(OCc2ccccc2)cc1 | 232 | < 30 | – | 83
31 | N=C(N)NCCC[C@H](NC(=O)C1CCCCC1)C(=O)N[C@@H](CCCCN)C(=O)N[C@@H](C(N)=O)c1ccc(OCc2ccccc2)cc1 | 781 | < 30 | – | 95.7
32 | N=C(N)NCCC[C@H](NC(=O)CCc1ccccc1)C(=O)N[C@@H](CCCCN)C(=O)N[C@@H](C(N)=O)c1ccc(OCc2ccccc2)cc1 | 906 | < 30 | – | 87.4
33 | N=C(N)NCCC[C@H](NC(=O)c1ccccc1)C(=O)N[C@@H](CCCCN)C(=O)N[C@@H](C(N)=O)c1ccc(OCc2ccccc2Br)cc1 | 366 | < 30 | – | 96.7
34 | Cc1ccc(C(=O)N[C@@H](CCCNC(=N)N)C(=O)N[C@@H](CCCCN)C(=O)N[C@@H](C(N)=O)c2ccc(OCc3ccccc3)cc2)s1 | 364 | < 30 | – | 92.6
35 | N=C(N)NCCC[C@H](NC(=O)c1scc2c1OCCO2)C(=O)N[C@@H](CCCCN)C(=O)N[C@@H](C(N)=O)c1ccc(OCc2ccccc2)cc1 | 194 | < 30 | – | 96.2
36 | N=C(N)NCCC[C@H](NC(=O)c1ccccc1)C(=O)N[C@@H](CCCCN)C(=O)N[C@@H](C(N)=O)c1ccc(OCc2ccc(N)cc2)cc1 | 1990 | < 30 | – | 85.1
37 | N=C(N)NCCC[C@H](NC(=O)c1cc2sccc2s1)C(=O)N[C@@H](CCCCN)C(=O)N[C@@H](C(N)=O)c1ccc(OCc2ccccc2)cc1 | 401 | < 30 | – | 92.5
38 | N=C(N)NCCC[C@H](NC(=O)c1cccc(F)c1)C(=O)N[C@@H](CCCCN)C(=O)N[C@@H](C(N)=O)c1ccc(OCc2ccccc2)cc1 | 466 | < 30 | – | 95.5
39 | N=C(N)NCCC[C@H](NC(=O)c1cccc(C=O)c1)C(=O)N[C@@H](CCCCN)C(=O)N[C@@H](C(N)=O)c1ccc(OCc2ccccc2)cc1 | 164 | < 30 | – | 97.4
